18 compounds from ChEMBL document CHEMBL1135464, “3-Aryl-2-quinolone derivatives: synthesis and characterization of in vitro and in vivo antitumor effects with emphasis on a new therapeutical target connected with cell migration” (J Med Chem, 2002) can be followed below.

The subject of one series is A-427. The series can be described thus: Cytotoxicity against A-427 nonsmall lung cell line using MTT colorimetric assay. Type of series: functional, cell-based. The conditions noted are these: Homo sapiens. Summed up:
(§1)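 Human tumour lines from ATCC were grown at 37 °C in sealed dishes in MEM with 5% FCS. Cells were seeded at 40000 cells/mL in 96-well plates and left 24 h to plate. Each drug was then tested at six concentrations from 10^-5 to 10^-9 M. Growth was read by colorimetric MTT assay.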
Background: Formazan colour is commonly taken as a measure of viable cells.

A further series has as its system A549. Briefly: Cytotoxicity against A549 nonsmall lung cell line using MTT colorimetric assay. It is filed as functional, cell-based. Conditions: Homo sapiens. Put shortly: as §1
The subject of another series is A 172. The series can be described thus: Cytotoxicity against A-172 glioblastomas using MTT colorimetric assay. It is filed as functional, cell-based. The conditions noted are these: Homo sapiens. Put shortly: as §1
The nature of series [1]: Evaluated in vivo for maximum tolerated dose and found to be nontoxic. It is filed as ADME, organism-based.
The next series has as its system HCT-15. The series can be described thus: Cytotoxicity against HCT-15 colon cell line using MTT colorimetric assay. Conditions: Homo sapiens. It is filed as functional, cell-based. Summed up: as §1
Another series has as its system J82. The series can be described thus: Cytotoxicity against J82 bladder cell lines using MTT colorimetric assay. Type of series: functional, cell-based. Conditions: Homo sapiens. Summed up:
as §1

The test system of a further series is LoVo. The series can be described thus: Cytotoxicity measured on LoVo colon cell line using MTT colorimetric assay. Type of series: functional, cell-based. Conditions: Homo sapiens. Summed up:
as §1

The subject of the next series is PC-3. The series can be described thus: Cytotoxicity against prostate cell line PC-3 using MTT colorimetric assay. Conditions: Homo sapiens. Type of series: functional, cell-based. Put shortly: as §1
In the next series the test system is T47D. Briefly: Cytotoxicity against Breast cancer cell line T-47D using MTT colorimetric assay. It is filed as functional, cell-based. Conditions: Homo sapiens. Summed up:
as §1

The test system of a further series is T-24. The series can be described thus: Cytotoxicity against T24 bladder cell lines using MTT colorimetric assay. Type of series: functional, cell-based. Conditions: Homo sapiens. Put shortly: as §1
In another series the test system is U373 MG. The series can be described thus: Cytotoxicity against U-373 MG glioblastomas using MTT colorimetric assay. It is filed as functional, cell-based, U-373MG ATCC. Conditions: Homo sapiens. Summed up: as §1
In the next series the test system is U-87 MG. Briefly: Cytotoxicity against U-87 MG glioblastomas using MTT colorimetric assay. It is filed as functional, cell-based, U-87MG ATCC. Conditions: Homo sapiens. Put shortly: as §1
For a further series, the system named is MCF7. Briefly: Cytotoxicity against Breast cancer cell line MCF-7 using MTT colorimetric assay. It is filed as functional, cell-based. The conditions noted are these: Homo sapiens. Put shortly:
as §1

The structures appear in SMILES notation.

In general, IC50 refers to the midpoint of a concentration-inhibition curve. High values mean weaker potency, low ones greater potency. The MTD is the largest dose that counted as tolerated. High values mean better tolerability, low ones poorer tolerability. As to `COc1cccc2cc(-c3ccccc3)c(O)nc12`, the IC50 with A-427, in the series on A549, with A 172, in the series with HCT-15, in the series with J82 and in the series on LoVo was more than 10 µM throughout. For the same compound, the IC50 with PC-3, in the series on T47D, in the series on T-24, in the series with U373 MG, in the series on U-87 MG and with MCF7 was more than 10 µM in each case. In [1], the MTD came to 160 mg/kg.

Take `COc1ccc(-c2cc3c(OC)cc(OC)cc3n(C)/c2=N\Nc2ccccn2)cc1`: the IC50 with A-427, with A549, in the series on A 172, in the series with HCT-15, in the series with J82 and in the series with LoVo was more than 10 µM in each case. The IC50 in the series with PC-3, with T47D, with T-24, in the series with U373 MG, with U-87 MG and in the series on MCF7 was more than 10 µM throughout. In series [1], this compound displayed an MTD of 160 mg/kg.

As for `COc1cc(OC)c2cc(-c3ccc(O)cc3)c(=O)n(C)c2c1`, the half-maximal inhibitory concentration (IC50) in the series on A-427, in the series on A549, in the series with A 172, in the series on HCT-15, with J82 and with LoVo was more than 10 µM each time. The IC50 in the series on PC-3, with T47D, in the series with T-24, with U373 MG, in the series on U-87 MG and with MCF7 was more than 10 µM in each case. Also, the MTD in series [1] worked out at 160 mg/kg.

In the case of `COc1ccc(-c2cc3c(OC)cc(OC)c4c3n(c2=O)CCC4=O)cc1`, the IC50 with A-427, in the series with A549, with A 172, in the series on HCT-15, with J82 and in the series on LoVo was more than 10 µM throughout. The IC50 in the series on PC-3, in the series with T47D, in the series on T-24, with U373 MG, with U-87 MG and with MCF7 was more than 10 µM each time. In series [1], this compound returned an MTD of 160 mg/kg.

For the compound `COc1ccc(-c2cc3c(OC)cc(OC)cc3n(CC#N)c2=O)cc1`, the IC50 in the series with A-427, with A549, in the series on A 172, in the series on HCT-15, in the series on J82 and in the series with LoVo was more than 10 µM throughout. Also, the IC50 with PC-3, with T47D, in the series on T-24, in the series with U373 MG, with U-87 MG and in the series on MCF7 was more than 10 µM each time. This compound also came in with a maximal tolerated dose (MTD) in series [1] of 160 mg/kg.

On to `COc1ccc(-c2cc3c(OC)cc(OC)cc3n(CC(=O)OCc3ccccc3)c2=O)cc1`, for which the IC50 in the series with A-427, with A549, in the series on A 172, in the series on HCT-15, in the series with J82 and in the series on LoVo was more than 10 µM in each case. Moreover, the IC50 with PC-3, in the series with T47D, in the series with T-24, with U373 MG, in the series on U-87 MG and with MCF7 was more than 10 µM in each case. This compound also displayed an MTD in series [1] of 160 mg/kg.

For the compound `Oc1ccc(-c2cc3c(O)cc(O)cc3nc2O)cc1`, the IC50 in the series on A-427, in the series with A549, with A 172, in the series on HCT-15, in the series with J82 and with LoVo was more than 10 µM throughout. Moreover, the IC50 with PC-3, in the series on T47D, in the series on T-24, with U373 MG, with U-87 MG and in the series with MCF7 was more than 10 µM throughout. Besides, the MTD in [1] was found to be 160 mg/kg.

`COc1ccc(-c2cc3c(OC)cc(OC)cc3nc2O)cc1` yielded an MTD in [1] of 160 mg/kg.

As to `COc1ccc(-c2cc3c(OC)cc(OC)cc3n(C)c2=O)cc1`, the IC50 in the series with A-427, in the series with A549, with HCT-15, in the series on J82, in the series with LoVo and in the series on PC-3 was more than 10 µM in each case. Besides, the IC50 with T47D, in the series on T-24, in the series on U373 MG, with U-87 MG and in the series with MCF7 was more than 10 µM each time. In addition, the maximal tolerated dose (MTD) in series [1] is 160 mg/kg.

Consider `CCOC(=O)Cn1c(=O)c(-c2ccc(OC)cc2)cc2c(OC)cc(OC)cc21`, for which the IC50 in the series with A-427, with A549, with A 172, in the series on HCT-15, in the series with J82 and in the series with LoVo was more than 10 µM throughout. Besides, the concentration for half-maximal inhibition (IC50) in the series on PC-3, in the series on T47D, with T-24, with U373 MG, with U-87 MG and with MCF7 was more than 10 µM throughout. In series [1], the MTD amounted to 160 mg/kg.

In the case of `COc1ccc(-c2cc3cccc(OC)c3nc2O)cc1`, the IC50 with A-427, in the series on A549, with A 172, in the series with HCT-15, with J82 and in the series on LoVo was more than 10 µM throughout. The IC50 with PC-3, in the series on T47D, in the series with T-24, in the series on U373 MG, with U-87 MG and in the series with MCF7 was more than 10 µM in each case. In series [1], this compound showed a maximal tolerated dose (MTD) of 160 mg/kg.

`CCN(CC)C(=O)CCn1c(=O)c(-c2ccc(OC)cc2)cc2c(OC)cc(OC)cc21`: the IC50 in the series on A-427, in the series on A549, with A 172, in the series on HCT-15, in the series on J82 and in the series with LoVo was more than 10 µM throughout. Also, the IC50 with PC-3, in the series with T47D, in the series with T-24, in the series on U373 MG, in the series with U-87 MG and in the series with MCF7 was more than 10 µM each time. Also, the MTD in series [1] was found to be 160 mg/kg.

For the compound `COc1ccc(-c2cc3c(OC)cc(OC)cc3n(C)c2=S)cc1`, the IC50 with A-427, with A549, in the series with A 172, in the series on HCT-15, in the series on J82 and in the series on LoVo was more than 10 µM in each case. The IC50 in the series on PC-3, in the series with T47D, in the series on T-24, in the series on U373 MG, in the series with U-87 MG and with MCF7 was more than 10 µM in each case. Also, in [1], the MTD was 160 mg/kg.

Regarding `COc1cc(OC)c2cc(-c3ccc(O)cc3)c(O)nc2c1`, the IC50 in the series with A-427, in the series on A549, in the series on A 172, in the series on HCT-15, with J82 and in the series with LoVo was more than 10 µM throughout. The IC50 in the series on PC-3, in the series with T47D, in the series on T-24, in the series with U373 MG, in the series with U-87 MG and with MCF7 was more than 10 µM throughout. The same compound gave an MTD in series [1] of 160 mg/kg.

Consider `Cn1c(=O)c(-c2ccc(O)cc2)cc2c(O)cc(O)cc21`, for which the IC50 in the series with A-427, in the series with A549, with A 172, in the series with HCT-15, in the series on J82 and in the series on LoVo was more than 10 µM each time. For the same compound, the IC50 in the series with PC-3, in the series with T47D, with T-24, in the series with U373 MG, in the series with U-87 MG and in the series on MCF7 was more than 10 µM in each case. Also, in [1], the MTD came to 160 mg/kg.

With `COc1ccc(-c2cc3c(OC)cc(OC)cc3n(CCC#N)c2=O)cc1`, the IC50 with A-427, in the series with A549, with A 172, in the series with HCT-15, in the series with J82 and in the series on LoVo was more than 10 µM in each case. For the same compound, the IC50 in the series on PC-3, in the series with T47D, in the series with T-24, with U373 MG, in the series with U-87 MG and with MCF7 was more than 10 µM in each case. Moreover, the MTD in [1] is 160 mg/kg.

Consider `CC(=O)Oc1ccc(-c2cc3c(OC(C)=O)cc(OC(C)=O)cc3n(C)c2=O)cc1`, for which the IC50 in the series on A-427, with A549, in the series with A 172, with HCT-15, with J82 and with LoVo was more than 10 µM in each case. Further, the 50% inhibitory concentration (IC50) with PC-3, with T47D, with T-24, with U373 MG, in the series on U-87 MG and in the series on MCF7 was more than 10 µM throughout. Also, the MTD in [1] turned out to be 160 mg/kg.

In the case of `COc1ccc(-c2cc3c(OC)cc(OC)cc3n(C)/c2=N\Nc2ccccc2)cc1`, the IC50 in the series with A-427, in the series on A549, with A 172, in the series on HCT-15, in the series on J82 and in the series with LoVo was more than 10 µM throughout. Besides, the IC50 with PC-3, in the series with T47D, in the series on T-24, in the series with U373 MG, with U-87 MG and in the series with MCF7 was more than 10 µM each time. This compound gave a maximum tolerated dose (MTD) in series [1] of 160 mg/kg.
